Structures can show the parent of a compound that is named as a salt. Each block holds one molecule with its values, some of them ahead of it.
What was measured:
[1] = target: T1, interaction between NHP2L1 and U4 5′SL (Homo sapiens, UniProt P55769); assay: TR-FRET HTS assay of NHP2L1-U4 interaction; assay type: binding; conditions: for potency in dose response screening (IC50 ranking): dose responsive analysis, ten 1:3 dilutions, TR-FRET; for disruption of the interaction of U4 and NHP2L1: TR-FRET dose response, camptothecin derivatives
T1 sequence (P55769 1-128): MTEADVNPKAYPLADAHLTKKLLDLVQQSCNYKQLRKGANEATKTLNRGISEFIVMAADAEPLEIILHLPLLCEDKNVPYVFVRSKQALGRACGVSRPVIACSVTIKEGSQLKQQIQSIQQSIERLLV

NHP2L1 U4 complex [2] = target: T2, NHP2L1 U4 complex (Homo sapiens, UniProt P55769); assay: Electrophoretic gel mobility shift assay; assay type: binding; conditions: topotecan 0.2, 2, 20, 200 μM
T2 sequence (P55769 1-128): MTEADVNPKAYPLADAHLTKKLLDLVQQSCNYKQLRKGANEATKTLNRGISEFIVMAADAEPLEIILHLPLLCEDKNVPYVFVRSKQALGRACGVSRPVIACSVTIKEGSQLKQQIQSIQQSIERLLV
How it was run: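 Recombinant NHP2L1 (E. coli BL21(DE3), Ni-chelate then gel filtration) plus biotinylated U4 5′SL, ±test compound, 45 min at room temperature in 20 mM Tris-HCl pH 7.6, 150 mM NaCl, 0.1% Triton X-100, 2 mM DTT, 0.5 g/L tRNA. Run on 6% retardation gel, 0.5× TBE, 100 V, 60 min, then nylon transfer and chemiluminescent detection. Shifted band quantified by densitometry as % of complex without compound.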

U4 5′ SL [3] = assay: Surface plasmon resonance, immobilized U4 5′SL; assay type: binding; conditions: max 50μM, OneStep gradient injection, 20° C
U4 5′ SL [4] = assay: 1D NMR titration of U4 5′SL; assay type: binding; conditions: U4:topotecan 1:0 to 1:10
How it was run: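 Solution NMR at pH 5.0 (100 mM NaCl, 100 mM sodium phosphate, 10% D2O, 2% DMSO-d6). U4 5′SL at 100 μM with increasing test compound, monitored by 1D and 2D [1H,1H] TOCSY (60 ms mixing) and NOESY (100 ms mixing) spectra.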

[5] = tested on: pre-mRNA splicing (pTN23 reporter) in HEK293 cells; assay: pTN23 splicing reporter assay; assay type: cell-based, Human; conditions: HEK293, topotecan 250nM, 24 hours
NHP2L1 protein = target: T3, NHP2L1 protein (Homo sapiens, UniProt P55769); assay: Surface plasmon resonance, immobilized NHP2L1; assay type: binding; conditions: max 50μM, OneStep gradient injection, 20° C
T3 sequence (P55769 1-128): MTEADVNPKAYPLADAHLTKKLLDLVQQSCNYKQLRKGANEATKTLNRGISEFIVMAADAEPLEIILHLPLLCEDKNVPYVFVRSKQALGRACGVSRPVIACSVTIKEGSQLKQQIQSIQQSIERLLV

NHP2L1 U4 complex [6] = target: T2, NHP2L1 U4 complex; assay: NMR of NHP2L1-U4 complex with topotecan; assay type: binding
How it was run: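 15N-labelled NHP2L1 was premixed 1:1 with unlabelled U4 5′SL in pH 5.0 phosphate buffer (100 mM NaCl, 10% D2O, 2% DMSO-d6), with backbone assigned from HNCA/HNCACB. Chemical shift perturbations were read from 2D [15N,1H] HSQC/TROSY at 64 scans, and at 400 scans for the 1:1:20 TROSY.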

[7] = target: T4, NHP2L1 (15.5K), His-tagged (UniProt P55769 1-128); assay: TR-FRET
T4 sequence: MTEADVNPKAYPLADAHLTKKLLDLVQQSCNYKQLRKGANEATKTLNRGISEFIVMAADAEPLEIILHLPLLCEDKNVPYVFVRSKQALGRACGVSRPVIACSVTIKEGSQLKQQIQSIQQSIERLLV

Molecule: CC[C@@]1(O)C(=O)OCc2c1cc1n(c2=O)Cc2cc3cc(O)ccc3nc2-1 [10-OH-(S)-camptothecin]
- potency in dose response screening (IC50 ranking) [1]: among the most potent inhibitors

Molecule: CC[C@@]1(O)C(=O)OCc2c1cc1n(c2=O)Cc2cc3c(CNC)c(O)ccc3nc2-1 [N-demethyl-topotecan, N-Desmethyl topotecan]
- disruption of the interaction of U4 and NHP2L1 [1]: able to disrupt the interaction of U4 and NHP2L1

Molecule: CCc1c2c(nc3ccc(O)cc13)-c1cc3c(c(=O)n1C2)COC(=O)[C@]3(O)CC [SN-38]
- disruption of the interaction of U4 and NHP2L1 [1]: able to disrupt the interaction of U4 and NHP2L1
- potency in dose response screening (IC50 ranking) [1]: among the most potent inhibitors

Molecule: CC[C@@]1(O)C(=O)OCc2c1cc1n(c2=O)Cc2cc3ccccc3nc2-1 [camptothecin, (S)-camptothecin]
- disruption of the interaction of U4 and NHP2L1 [1]: less effective at disrupting the NHP2L1 and U4 interaction

Molecule: CCc1c2c(nc3ccc(OC(=O)N4CCC(N5CCCCC5)CC4)cc13)-c1cc3c(c(=O)n1C2)COC(=O)[C@]3(O)CC [irinotecan]
- disruption of the interaction of U4 and NHP2L1 [1]: less effective at disrupting the NHP2L1 and U4 interaction

- inhibition at 15 µM ([1]; read-out: percentage of inhibition in primary screening): 81.6%
Molecule: CC[C@@]1(O)C(=O)OCc2c1cc1n(c2=O)Cc2cc3c(CN(C)C)c(O)ccc3nc2-1 [topotecan hydrochloride]

- potency in dose response screening (IC50 ranking) [1]: among the most potent inhibitors
- binding to U4 by SPR (U4 5′ SL [3]): binds to U4 in a time-dependent manner
- binding to NHP2L1 by SPR (NHP2L1 protein): markedly less binding to NHP2L1
Molecule: CC[C@@]1(O)C(=O)OCc2c1cc1n(c2=O)Cc2cc3c(CN(C)C)c(O)ccc3nc2-1 [topotecan, Topotecan]
- disruption of the interaction of U4 and NHP2L1 [1]: able to disrupt the interaction of U4 and NHP2L1
- inhibition of NHP2L1-U4 5′SL shift (NHP2L1 U4 complex [2]): greater inhibition with increasing concentrations
- binding to U4 5′ SL by 1D NMR (U4 5′ SL [4]): binding of topotecan to U4 5′ SL was confirmed
- splicing efficiency (ratio of luciferase to β-galactosidase activities) ([5]; p<0.001): significantly decreased splicing efficiency
- β-galactosidase activities ([5]; p=0.4): without changing significantly β–galactosidase activities
- direct binding to NHP2L1-U4 complex by 1D NMR (NHP2L1 U4 complex [6]; 1D spectrum of complex): able to directly bind to the NHP2L1-U4 complex
- displacement of NHP2L1 from U4 by 2D NMR (NHP2L1 U4 complex [6]; NHP2L1:U4:topotecan 1:1:20 (2mM topotecan)): displaces NHP2L1 from U4 only at high concentrations

Molecule: AUCGUAGCCAAUGAGGUUUAUCCGAGGCGCGAU (structured_RNA) [Cy5-U4 5'SL]
- Kd [7]: 0.68 nM

From PMC5783296 (SLAS discovery : advancing life sciences R & D, 2017)
